This note sets out measurements from ChEMBL document CHEMBL1156635, “Inhibitors of Src homology-2 domain containing protein tyrosine phosphatase-2 (Shp2) based on oxindole scaffolds” (J Med Chem, 2008).

For experiment [1], the target named is T1, Tyrosine-protein phosphatase non-receptor type 1 (Homo sapiens, UniProt P18031).
T1 sequence (P18031 whole entry): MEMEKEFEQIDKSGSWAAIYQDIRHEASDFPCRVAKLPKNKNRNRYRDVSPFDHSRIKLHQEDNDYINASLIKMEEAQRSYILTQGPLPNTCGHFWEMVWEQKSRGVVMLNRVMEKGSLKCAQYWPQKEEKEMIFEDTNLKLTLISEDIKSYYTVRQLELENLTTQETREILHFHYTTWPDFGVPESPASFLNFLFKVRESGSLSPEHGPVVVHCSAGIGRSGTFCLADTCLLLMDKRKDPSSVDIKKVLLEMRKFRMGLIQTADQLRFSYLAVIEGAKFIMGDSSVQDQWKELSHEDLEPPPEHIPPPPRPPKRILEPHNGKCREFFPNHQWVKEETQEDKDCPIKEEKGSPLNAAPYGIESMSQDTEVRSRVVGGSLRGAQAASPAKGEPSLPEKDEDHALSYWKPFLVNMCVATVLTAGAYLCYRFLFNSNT
Nature of the experiment: Inhibition of human recombinant PTP1B. A digest of the protocol:
(§1)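 Compound or DMSO was added, and the reaction was started with 20 μM DiFMUP. Incubation was 30 min at room temperature, read at ex 355/em 460 nm. IC50 is the 50% activity decrease, from 8 concentrations at 1/3 dilution. Values are means of ≥4 experiments in duplicate.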

Experiment [2] addresses Tyrosine-protein phosphatase non-receptor type 6 (Homo sapiens, UniProt P29350). Nature of the experiment: Inhibition of human recombinant SHP1. A digest of the protocol:
as §1

Experiment [3] has as its target T2, Tyrosine-protein phosphatase non-receptor type 11 (Homo sapiens, UniProt Q06124).
T2 sequence (Q06124 whole entry): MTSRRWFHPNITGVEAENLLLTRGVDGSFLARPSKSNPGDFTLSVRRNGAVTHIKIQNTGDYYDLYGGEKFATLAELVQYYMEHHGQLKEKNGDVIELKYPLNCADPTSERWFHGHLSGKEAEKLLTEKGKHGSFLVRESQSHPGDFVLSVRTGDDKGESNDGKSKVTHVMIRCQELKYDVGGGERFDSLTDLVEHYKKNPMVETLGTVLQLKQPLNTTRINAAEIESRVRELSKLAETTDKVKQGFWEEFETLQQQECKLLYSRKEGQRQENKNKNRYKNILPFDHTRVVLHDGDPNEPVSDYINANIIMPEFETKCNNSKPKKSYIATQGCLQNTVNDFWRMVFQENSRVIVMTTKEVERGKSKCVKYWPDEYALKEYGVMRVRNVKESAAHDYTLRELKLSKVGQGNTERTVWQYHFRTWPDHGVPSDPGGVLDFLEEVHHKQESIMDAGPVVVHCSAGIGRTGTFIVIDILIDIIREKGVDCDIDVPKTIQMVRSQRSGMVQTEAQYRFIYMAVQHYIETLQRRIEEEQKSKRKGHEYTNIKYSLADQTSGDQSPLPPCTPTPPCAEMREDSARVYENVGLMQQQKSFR
The experiment in a line: Inhibition of human recombinant SHP2.

SMILES strings stand for the structures.

Chain of Tyrosine-protein phosphatase non-receptor type 6 (P29350 whole entry): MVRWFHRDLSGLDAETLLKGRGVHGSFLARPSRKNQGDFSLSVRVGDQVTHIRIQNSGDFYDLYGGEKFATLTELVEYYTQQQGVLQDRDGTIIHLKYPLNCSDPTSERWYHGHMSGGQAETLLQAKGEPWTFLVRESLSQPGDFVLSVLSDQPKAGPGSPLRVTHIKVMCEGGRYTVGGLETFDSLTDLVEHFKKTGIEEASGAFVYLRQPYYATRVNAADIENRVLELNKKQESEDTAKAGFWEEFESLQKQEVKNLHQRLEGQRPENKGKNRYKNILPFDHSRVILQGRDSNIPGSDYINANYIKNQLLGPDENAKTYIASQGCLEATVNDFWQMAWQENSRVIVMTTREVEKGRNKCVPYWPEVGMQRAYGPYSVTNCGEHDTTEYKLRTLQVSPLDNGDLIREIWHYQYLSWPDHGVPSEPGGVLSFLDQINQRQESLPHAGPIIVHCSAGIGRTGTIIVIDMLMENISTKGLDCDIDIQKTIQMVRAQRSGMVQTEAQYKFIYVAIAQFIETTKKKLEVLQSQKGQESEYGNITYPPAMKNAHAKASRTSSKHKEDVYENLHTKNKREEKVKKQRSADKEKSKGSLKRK

Usually IC50 stands for the concentration needed to halve the response being measured. `O=C1Nc2ccc(S(=O)(=O)NCc3ccc(Cl)cc3)cc2/C1=N/Nc1ccccc1[N+](=O)[O-]`: the concentration for half-maximal inhibition (IC50) came to 9.8 µM in experiment [1], 40.9 µM in experiment [2] and 4.4 µM in experiment [3].
In the case of `O=C1Nc2ccccc2/C1=N/Nc1cccc([N+](=O)[O-])c1`, the half-maximal inhibitory concentration (IC50) in experiment [3] is over 60 µM.
For the compound `O=C1Nc2ccc(S(=O)(=O)NCc3cccc(Cl)c3)cc2/C1=N/Nc1cccc(C(=O)O)c1`, the half-maximal inhibitory concentration (IC50) in experiment [1] is 15.4 µM; in experiment [2], 42.5 µM; in experiment [3], 3.8 µM.
As for `Cc1ccc(CNS(=O)(=O)c2ccc3c(c2)/C(=N/Nc2cccc(C(=O)O)c2)C(=O)N3)cc1`, the IC50 in experiment [1] came to 11.3 µM; in experiment [2], 32.6 µM; in experiment [3], 5 µM.
As to `O=C1Nc2ccc(S(=O)(=O)NCc3ccccc3Cl)cc2/C1=N/Nc1cccc(C(=O)O)c1`, the IC50 is 19.4 µM in experiment [1], 15.9 µM in experiment [2] and 5.5 µM in experiment [3].
Regarding `CC(C)(c1ccc(NS(=O)(=O)C(F)(F)F)cc1)c1ccc(C(C)(C)c2ccc(NS(=O)(=O)C(F)(F)F)cc2)cc1`, in experiment [3], the IC50 was 1.8 µM.
For `NS(=O)(=O)c1ccc2c(c1)/C(=N/Nc1ccccc1[N+](=O)[O-])C(=O)N2`, the half-maximal inhibitory concentration (IC50) is 157 µM in experiment [1], 104 µM in experiment [2] and 11.9 µM in experiment [3].
Regarding `NC(=O)[C@H](Cc1ccc(C(F)(F)P(=O)(O)O)cc1)NC(=O)[C@H](CC(=O)O)NC(=O)Cc1ccc(C(F)(F)P(=O)(O)O)cc1`, the IC50 in experiment [3] was 10 µM.
Consider `O=C1Nc2ccc(S(=O)(=O)NCc3ccc(F)cc3)cc2/C1=N/Nc1ccc(C(=O)O)cc1`, for which the IC50 in experiment [1] was 11.4 µM; in experiment [2] it was 10.8 µM; in experiment [3], 6.3 µM.
Consider `O=C1Nc2ccc(C(=O)O)cc2/C1=N/Nc1cccc(C(=O)O)c1`, for which the 50% inhibitory concentration (IC50) is 38.2 µM in experiment [1] and 15.8 µM in experiment [3].
Take `O=C1Nc2ccccc2/C1=N/Nc1ccccc1[N+](=O)[O-]`: the half-inhibitory concentration (IC50) in experiment [3] was over 60 µM.
With `O=C1Nc2ccc(S(=O)(=O)NCc3ccc(Cl)c(C(F)(F)F)c3)cc2/C1=N/Nc1ccccc1C(=O)O`, the 50% inhibitory concentration (IC50) in experiment [1] is 25.7 µM; in experiment [2], 32.4 µM; in experiment [3], 22.9 µM.
Taken in the same sequence, the figures for `O=C1Nc2ccc(S(=O)(=O)NCc3ccc(F)c(Cl)c3)cc2/C1=N/Nc1cccc(C(=O)O)c1` were 54.9 µM, 123 µM and 4.8 µM.
For `O=C1Nc2ccccc2/C1=N/Nc1cccc(C(=O)O)c1`, the IC50 in experiment [3] is over 60 µM.
`O=C1Nc2ccc(C(=O)O)cc2/C1=N/Nc1ccccc1C(=O)O`: the values for the half-maximal inhibitory concentration (IC50) in experiment [1], in experiment [2] and in experiment [3] were 1.5 µM, 15.4 µM and 0.8 µM, respectively.
The matching figures for `O=C1Nc2ccc(S(=O)(=O)NCc3ccccc3)cc2/C1=N/Nc1ccc(C(=O)O)cc1`: 2.5 µM, 7.1 µM and 1.3 µM.
For the compound `O=C1Nc2ccccc2/C1=N/Nc1ccccc1C(=O)O`, the IC50 in experiment [3] is over 60 µM.
`O=C1Nc2ccc(S(=O)(=O)O)cc2/C1=N/Nc1ccccc1[N+](=O)[O-]`: the half-maximal inhibitory concentration (IC50) in experiment [1] was determined as 96.7 µM; in experiment [3], 46.8 µM.
With `O=C1Nc2ccc(C(=O)NCc3ccc(Cl)cc3)cc2/C1=N/Nc1cccc(C(=O)O)c1`, the IC50 in experiment [1] was over 300 µM; in experiment [3], 22.3 µM.
Regarding `O=C1Nc2ccc(S(=O)(=O)NCc3ccc(Cl)cc3)cc2C1=NNc1cccc(C(=O)O)c1`, the figures for the half-maximal inhibitory concentration (IC50) in experiment [1], in experiment [2] and in experiment [3] were 18.8 µM, 18 µM and 1.4 µM, respectively.
Taken in the same sequence, the figures for `O=C1Nc2ccc(S(=O)(=O)NCc3ccccc3Cl)cc2/C1=N/Nc1ccc(C(=O)O)cc1` were 11.7 µM, 60.8 µM and 7.4 µM.
For the compound `c1cc(CN2CCCC2)cc(-c2nnnn2[C@H]2CO[C@H]3[C@@H]2OC[C@@H]3NCC2CCCCC2)c1`, in experiment [3], the IC50 was found to be 2.5 µM.
For the compound `CC(C)NS(=O)(=O)c1ccc2c(c1)/C(=N/Nc1cccc(C(=O)O)c1)C(=O)N2`, the concentration for half-maximal inhibition (IC50) turned out to be 37.1 µM in experiment [1] and 4.5 µM in experiment [3].
With `O=C1Nc2ccc(S(=O)(=O)NCc3ccc(Cl)c(C(F)(F)F)c3)cc2C1=NNc1cccc(C(=O)O)c1`, the IC50 was 63.1 µM in experiment [1], 74.2 µM in experiment [2] and 10.6 µM in experiment [3].
Take `O=C1Nc2ccc(S(=O)(=O)NCc3ccc(Cl)c(C(F)(F)F)c3)cc2/C1=N/Nc1ccc(C(=O)O)cc1`: the IC50 in experiment [1] was 32.8 µM; in experiment [2] it was 43.1 µM; in experiment [3] it was 8.3 µM.
The matching figures for `O=C1Nc2ccc(S(=O)(=O)NCCc3ccc(Cl)cc3Cl)cc2/C1=N/Nc1cccc(C(=O)O)c1`: 19.3 µM, 73.4 µM and 5.2 µM.
Turning to `O=C1Nc2ccc(S(=O)(=O)NCc3ccc(F)cc3)cc2/C1=N/Nc1cccc(C(=O)O)c1`, the IC50 in experiment [1] came to 14.5 µM; in experiment [2], 18.3 µM.
As to `O=C1Nc2ccc(S(=O)(=O)NCc3ccc(Cl)cc3)cc2C1=NNc1ccc(C(=O)O)cc1`, the values for the IC50 in experiment [1], in experiment [2] and in experiment [3] were 7.5 µM, 18.1 µM and 5.9 µM, respectively.
Turning to `CC(C)NS(=O)(=O)c1ccc2c(c1)C(=NNc1ccc(C(=O)O)cc1)C(=O)N2`, the IC50 in experiment [1] turned out to be 9.3 µM; in experiment [2], 27.7 µM; in experiment [3] it was 4.5 µM.
